ChEMBL document CHEMBL3526093, “Oxidative ipso substitution of 2,4-difluoro-benzylphthalazines: identification of a rare stable quinone methide and subsequent GSH conjugate” (Drug Metab Dispos, 2012)

Assays:
Liver microsome [1] = test: Drug level in human liver microsomes treated with 10 uM [2-(6-(4-(4-(2,4-difluorobenzyl)phthalazin-1-yl)piperazin-1-yl)pyridin-3-yl)propan-2-ol] by LC/MS method; type: ADME
How it was run: (§1)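 Pooled human liver microsomes (1 mg/ml protein) in 0.1 M KH2PO4 pH 7.4 with 5 mM MgCl2 and substrate, prewarmed 2 min at 37°C with shaking. Started with 2 mM NADPH, then 5 mM GSH added 3 min later. Controls omitted GSH or NADPH. Samples at 0, 0.5 and 1 h quenched in ice-cold acetonitrile, centrifuged, supernatant analysed by positive-ion ESI LC/MSn.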

[2] = Retention time of the compound by LC/MS method; type: physicochemical
How it was run: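 Reversed-phase C18 column (2.1 × 150 mm), 20 µl injection, 0.25 ml/min. A: 10 mM ammonium formate/0.1% formic acid in water. B: acetonitrile/0.1% formic acid. Gradient held at 10% B for 5 min, then to 90% B over 24 min, back to 10% B over 2 min, held 3 min (35 min run). Positive-ion electrospray detection.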

Cytochrome P450 3A4 [3] = target: T1, Cytochrome P450 3A4 (Homo sapiens, UniProt P08684); test: Drug metabolism assessed as human CYP3A4-mediated compound formation using 10 uM [2-(6-(4-(4-(2,4-difluorobenzyl)phthalazin-1-yl)piperazin-1-yl)pyridin-3-yl)propan-2-ol] by LC/MS method; type: ADME; conditions: recombinant enzyme
How it was run: (§2)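 Recombinant human P450 Supersomes (100 pmol/ml enzyme) in 0.1 M KH2PO4 pH 7.4 with 5 mM MgCl2 and substrate, prewarmed 2 min at 37°C. NADPH (2 mM) started the reaction, with GSH (5 mM) added 3 min later. Controls lacked GSH or NADPH. Aliquots at 0, 0.5 and 1 h were stopped in ice-cold acetonitrile, spun, and supernatants run on LC/MSn.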

[4] = Half life under physiological conditions; type: ADME
Liver microsome [5] = test: Drug metabolism in human liver microsomes assessed as quinone methide metabolite formation at 10 uM by LC/MS method; type: ADME; how it was run: as §1
Cytochrome P450 2E1 = Cytochrome P450 2E1 (Homo sapiens, UniProt P05181); test: Drug metabolism assessed as human CYP2E1-mediated quinone methide metabolite formation at 10 uM by LC/MS method; type: ADME; conditions: recombinant enzyme; how it was run: as §2
Cytochrome P450 2D6 = Cytochrome P450 2D6 (Homo sapiens, UniProt P10635); test: Drug metabolism assessed as human CYP2D6-mediated quinone methide metabolite formation at 10 uM by LC/MS method; type: ADME; conditions: recombinant enzyme; how it was run: as §2
Cytochrome P450 2C19 = Cytochrome P450 2C19 (Homo sapiens, UniProt P33261); test: Drug metabolism assessed as human CYP2C19-mediated quinone methide metabolite formation at 10 uM by LC/MS method; type: ADME; conditions: recombinant enzyme; how it was run: as §2
Cytochrome P450 1A2 = target: T2, Cytochrome P450 1A2 (Homo sapiens, UniProt P05177); test: Drug metabolism assessed as human CYP1A2-mediated quinone methide metabolite formation at 10 uM by LC/MS method; type: ADME; conditions: recombinant enzyme; how it was run: as §2
T2 sequence (P05177 whole entry): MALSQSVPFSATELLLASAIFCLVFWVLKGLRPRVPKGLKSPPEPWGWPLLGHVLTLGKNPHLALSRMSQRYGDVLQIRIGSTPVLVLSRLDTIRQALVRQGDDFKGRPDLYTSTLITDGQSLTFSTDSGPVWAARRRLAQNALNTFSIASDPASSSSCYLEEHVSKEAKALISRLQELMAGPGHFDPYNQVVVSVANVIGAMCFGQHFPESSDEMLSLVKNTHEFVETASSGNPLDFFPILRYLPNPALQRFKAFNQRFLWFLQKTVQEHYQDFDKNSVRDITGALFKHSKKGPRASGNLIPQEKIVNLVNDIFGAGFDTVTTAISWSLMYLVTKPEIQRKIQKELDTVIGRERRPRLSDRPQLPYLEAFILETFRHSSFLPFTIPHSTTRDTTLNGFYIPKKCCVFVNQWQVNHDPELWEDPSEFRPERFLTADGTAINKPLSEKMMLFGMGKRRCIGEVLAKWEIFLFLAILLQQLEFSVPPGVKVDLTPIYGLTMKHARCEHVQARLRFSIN

Cytochrome P450 3A4 [6] = target: T1, Cytochrome P450 3A4; test: Drug metabolism assessed as human CYP3A4-mediated quinone methide metabolite formation at 10 uM by LC/MS method; type: ADME; conditions: recombinant enzyme; how it was run: as §2
Cytochrome P450 2C9 = Cytochrome P450 2C9 (Homo sapiens, UniProt P11712); test: Drug metabolism assessed as human CYP2C9-mediated quinone methide metabolite formation at 10 uM by LC/MS method; type: ADME; conditions: recombinant enzyme; how it was run: as §2
Chain of Cytochrome P450 2C9 (P11712 whole entry): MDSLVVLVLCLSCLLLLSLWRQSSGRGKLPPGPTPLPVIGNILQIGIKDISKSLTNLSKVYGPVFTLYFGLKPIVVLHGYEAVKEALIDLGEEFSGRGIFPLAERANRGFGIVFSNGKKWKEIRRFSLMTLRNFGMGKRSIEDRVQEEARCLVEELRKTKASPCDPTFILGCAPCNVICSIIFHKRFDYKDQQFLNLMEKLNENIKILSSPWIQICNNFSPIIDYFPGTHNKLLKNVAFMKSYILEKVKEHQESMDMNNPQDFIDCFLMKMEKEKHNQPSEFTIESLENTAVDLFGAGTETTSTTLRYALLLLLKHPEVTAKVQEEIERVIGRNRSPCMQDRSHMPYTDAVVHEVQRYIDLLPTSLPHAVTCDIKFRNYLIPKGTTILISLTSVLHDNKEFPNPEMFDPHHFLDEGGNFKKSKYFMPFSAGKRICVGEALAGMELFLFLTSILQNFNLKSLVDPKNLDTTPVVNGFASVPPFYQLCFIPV

T1 sequence (P08684 whole entry): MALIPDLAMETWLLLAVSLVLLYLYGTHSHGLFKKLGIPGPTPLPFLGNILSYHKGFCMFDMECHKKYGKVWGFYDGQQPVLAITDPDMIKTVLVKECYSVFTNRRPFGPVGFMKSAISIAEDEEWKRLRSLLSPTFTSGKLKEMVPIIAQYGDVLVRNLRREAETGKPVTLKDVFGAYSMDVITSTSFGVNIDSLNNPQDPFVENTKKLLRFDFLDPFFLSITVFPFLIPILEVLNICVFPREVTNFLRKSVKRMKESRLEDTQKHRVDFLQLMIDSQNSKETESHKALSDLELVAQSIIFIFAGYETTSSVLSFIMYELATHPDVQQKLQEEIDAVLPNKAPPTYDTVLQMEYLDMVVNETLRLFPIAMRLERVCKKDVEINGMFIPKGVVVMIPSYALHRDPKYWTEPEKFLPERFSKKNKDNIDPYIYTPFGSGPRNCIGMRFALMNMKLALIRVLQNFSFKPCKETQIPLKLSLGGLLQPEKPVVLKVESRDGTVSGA
Chain of Cytochrome P450 2C19 (P33261 whole entry): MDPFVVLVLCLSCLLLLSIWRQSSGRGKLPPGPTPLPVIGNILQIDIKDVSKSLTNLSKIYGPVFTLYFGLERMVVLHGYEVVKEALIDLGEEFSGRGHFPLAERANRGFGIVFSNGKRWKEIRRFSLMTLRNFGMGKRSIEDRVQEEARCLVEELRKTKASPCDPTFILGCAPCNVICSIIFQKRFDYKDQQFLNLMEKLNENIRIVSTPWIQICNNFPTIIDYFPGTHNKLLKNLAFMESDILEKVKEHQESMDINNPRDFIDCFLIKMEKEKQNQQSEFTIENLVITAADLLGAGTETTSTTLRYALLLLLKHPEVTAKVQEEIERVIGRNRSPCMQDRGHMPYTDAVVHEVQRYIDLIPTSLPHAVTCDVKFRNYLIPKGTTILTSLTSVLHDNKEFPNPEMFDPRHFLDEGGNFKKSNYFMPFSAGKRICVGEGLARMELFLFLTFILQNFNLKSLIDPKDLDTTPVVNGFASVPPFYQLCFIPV
Chain of Cytochrome P450 2E1 (P05181 whole entry): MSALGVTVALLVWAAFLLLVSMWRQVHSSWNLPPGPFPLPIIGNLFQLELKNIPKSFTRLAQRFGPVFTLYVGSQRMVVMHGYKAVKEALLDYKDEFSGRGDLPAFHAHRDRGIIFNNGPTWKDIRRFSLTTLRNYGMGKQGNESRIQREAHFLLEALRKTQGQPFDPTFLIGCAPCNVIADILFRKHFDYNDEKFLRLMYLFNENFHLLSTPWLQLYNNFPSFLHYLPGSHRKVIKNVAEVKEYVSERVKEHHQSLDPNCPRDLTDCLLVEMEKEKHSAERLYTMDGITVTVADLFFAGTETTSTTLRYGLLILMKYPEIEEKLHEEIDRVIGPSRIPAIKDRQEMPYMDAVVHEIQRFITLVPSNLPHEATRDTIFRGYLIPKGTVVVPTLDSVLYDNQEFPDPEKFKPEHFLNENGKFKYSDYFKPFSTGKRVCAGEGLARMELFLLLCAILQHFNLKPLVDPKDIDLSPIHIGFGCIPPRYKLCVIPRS
Chain of Cytochrome P450 2D6 (P10635 whole entry): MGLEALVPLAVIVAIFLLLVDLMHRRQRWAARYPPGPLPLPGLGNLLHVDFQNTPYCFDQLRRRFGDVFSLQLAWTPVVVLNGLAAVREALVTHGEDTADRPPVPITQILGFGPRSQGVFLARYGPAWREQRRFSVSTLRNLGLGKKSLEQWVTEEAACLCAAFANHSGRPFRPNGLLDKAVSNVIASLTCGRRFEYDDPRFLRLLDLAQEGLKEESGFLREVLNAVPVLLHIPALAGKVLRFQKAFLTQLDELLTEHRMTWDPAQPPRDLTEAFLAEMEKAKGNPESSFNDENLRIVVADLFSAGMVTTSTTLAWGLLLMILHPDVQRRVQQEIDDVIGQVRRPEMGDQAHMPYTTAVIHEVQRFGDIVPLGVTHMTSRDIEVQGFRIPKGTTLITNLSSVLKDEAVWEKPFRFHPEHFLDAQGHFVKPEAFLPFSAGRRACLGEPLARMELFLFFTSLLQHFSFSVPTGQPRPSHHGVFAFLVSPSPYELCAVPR

Drug metabolism (Liver microsome [1])	Retention_time [2] [min]	Drug metabolism (Cytochrome P450 3A4 [3])	half-life [4] [h]	SMILES	also measured
metabolite_detected	17.46	metabolite_detected	–	CC(C)(O)c1ccc(N2CCN(c3nnc(/C=C4\C=CC(=O)C=C4F)c4ccccc34)CC2)nc1	–
metabolite_detected	9.92	metabolite_detected	–	CC(C)(O)c1ccc(N2CCN(c3nnc(Cc4cc(SC[C@H](NC(=O)CC[C@H](N)C(=O)O)C(=O)NCC(=O)O)c(O)cc4F)c4ccccc34)CC2)nc1	–
–	–	–	4	C/C=C(/C(=C1C=CC(=O)C=C1)c1ccccc1)c1ccccc1	–
–	14.8	–	–	CC(C)(O)c1ccc(N2CCN(c3nnc(Cc4ccc(F)cc4F)c4ccccc34)CC2)nc1	Drug metabolism (Liver microsome [5]): metabolite_detected; Drug metabolism (Cytochrome P450 2E1): metabolite_not_detected; Drug metabolism (Cytochrome P450 2D6): metabolite_not_detected; Drug metabolism (Cytochrome P450 2C19): metabolite_not_detected; Drug metabolism (Cytochrome P450 1A2): metabolite_not_detected; Drug metabolism (Cytochrome P450 3A4 [6]): metabolite_detected; Drug metabolism (Cytochrome P450 2C9): metabolite_not_detected
–	–	–	3	C/C=C(/C(=C1C=CC(=O)C=C1)c1ccc(OCCN(C)C)cc1)c1ccccc1	–
